Read-outs that look alike come from different tables or passages of the source.
What was measured:
His-Ste14p (yeast Icmt) [1] = target: T1, His-Ste14p (yeast Icmt) (Saccharomyces cerevisiae, UniProt P32584); details: cited from earlier work
T1 sequence (P32584 1-239): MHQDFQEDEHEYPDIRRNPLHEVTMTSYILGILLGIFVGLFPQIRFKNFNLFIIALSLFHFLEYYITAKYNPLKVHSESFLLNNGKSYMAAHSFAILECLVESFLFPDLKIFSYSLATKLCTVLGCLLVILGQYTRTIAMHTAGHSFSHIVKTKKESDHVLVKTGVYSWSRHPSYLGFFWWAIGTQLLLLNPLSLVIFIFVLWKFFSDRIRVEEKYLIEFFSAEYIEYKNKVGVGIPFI

His-Ste14p (yeast Icmt) [2] = target: T1, His-Ste14p (yeast Icmt); format: biochemical; details: pH 7.5, 30 °C; for Vmax/Km: catalytic efficiency, from Vmax and apparent Km, crude membranes; for Vmax: pmol of methyl groups transferred to substrate; for Vmax / Km: crude membrane preparations, 20 μM [14C]SAM, 100 mM Tris-HCl, 30 min, liquid scintillation counting; for Km: read-out: Km(app), apparent values (single SAM concentration, membrane suspension)
In short: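 Membranes from yeast strain CH2704 overexpressing His-Ste14p: 100 000g pellet resuspended in 10 mM Tris-HCl pH 7.5, stored at −80 °C. Reaction: membranes plus substrate, 20 μM [14C]SAM (50–60 mCi/mmol), 100 mM Tris-HCl pH 7.5, 30 °C for 30 min. Stopped with 1 M NaOH/1% SDS; base-labile [14C]methyl diffused onto filter over scintillant, rt for 2.5 h, then counted. Km apparent: single SAM level, peptide partitions into membranes.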

[3] = tested on: His-Ste14p (crude membranes); format: binding, Saccharomyces cerevisiae; details: 16 in competition with 17, 5 to 200 μM
In short: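 Crude membranes (100 μg) from a Δste14 yeast strain overexpressing His-Ste14p, in 10 mM Tris-HCl pH 7.5, preincubated with increasing competitor peptide; diazirine photoprobe then added, 4 °C for 5 min. Irradiated at 365 nm, 30 min on ice. Solubilized in RIPA/10% SDS; neutravidin-agarose pulldown 2 h at 4 °C, three washes, eluted in SDS sample buffer at 65 °C for 30 min. 12% SDS-PAGE, α-Ste14p immunoblot (1:500).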

Compound | Vmax/Km (His-Ste14p (yeast Icmt) [1]; catalytic efficiency, previously reported) [pmol min^–1 mg^–1 μM^–1] | Vmax (His-Ste14p (yeast Icmt) [1]; pmol of methyl groups transferred to substrate, previously reported) [pmol min^–1 mg^–1] | Km (His-Ste14p (yeast Icmt) [1]; read-out: Km(app), apparent values, previously reported) [µM] | Vmax/Km (His-Ste14p (yeast Icmt) [2]) [pmol min^–1 mg^–1 μM^–1] | Vmax (His-Ste14p (yeast Icmt) [2]) [pmol min^–1 mg^–1] | Vmax (His-Ste14p (yeast Icmt) [2]; listed as diazirine-containing peptide) [pmol min^–1 mg^–1] | Km (His-Ste14p (yeast Icmt) [2]) [µM] | site of photolabeling, inferred from competition [3]
CC(=O)N[C@@H](CSC/C=C(\C)CC/C=C(\C)CCC=C(C)C)C(=O)O [AFC, N-acetyl-S-farnesyl-L-cysteine] | 54 | 870 ± 15 | 15.9 ± 0.9 | – | – | – | – | –
Biotin-Peg4-YIIKGVFWDPAC(Fr)-OH [compound 17] | – | – | – | 157 | 1919 ± 30 | – | – | –
Biotin-Peg4-K(5-Fam)YIIKGVFWDPAC(C10-Diazirine)-OH [compound 16] | – | – | – | 143 | 947 ± 4 | 947 | 6.6 ± 0.2 | labeling the substrate binding site of His-Ste14p
Biotin-Peg4-K(5-Fam)YIIKGVFWDPAC(C5-m-BP)-OH [compound 19] | – | – | – | – | 217 ± 3 | – | 27.8 ± 1 | –

— article PMC3985442 (The Journal of Organic Chemistry, 2014)
